Results as given in ChEMBL document CHEMBL1135780, “6-Chloro-3-alkylamino-4H-thieno[3,2-e]-1,2,4-thiadiazine 1,1-dioxide derivatives potently and selectively activate ATP sensitive potassium channels of pancreatic beta-cells” (J Med Chem, 2002).

Key:
Beta-TC6 [1] = experiment: Maximum inhibition of glucose stimulated insulin release from mouse beta-TC6 cells at 10 uM in vitro.; format: functional
Beta-TC6 [2] = experiment: Ability to inhibit the release of insulin from the mouse beta-TC6 cell line; format: functional, cell-based
Procedure, shortened: (§1)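 βTC6 cells, 5 × 10⁴/well, grown 3 days in DMEM + 10% FCS, 11 mM glucose, 20 mM Hepes. Washed twice in NN buffer with 0.1% BSA, preincubated 60 min, then 3 h with 22 mM glucose, 0.1 mM IBMX and serial compound dilutions. Insulin in supernatant measured by in-house ELISA (guinea pig anti-insulin, rat insulin standard). Reference compound as positive control.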

[3] = Changes in potassium fluxes assessed in the glucose responsive insulin-producing murine cell line beta-TC3; format: functional, cell-based, Mus musculus
Procedure, shortened: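 βTC3 membrane potential read as DiBAC4(3) fluorescence at 0.01, 0.1, 1, 10 and 100 µM, four wells each. Signal normalized to each well's initial value and expressed as fractional fluorescence change over 45 min incubation. EC50 from four-parameter nonlinear fit; mean ± SEM of at least three independent experiments.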

Rattus norvegicus [4] = species on record: Rattus norvegicus; experiment: Ability to relax phenylephrine-contracted rat aorta rings; format: functional
[5] = Oral bioavailability in rat (Sprague-Dawley); format: ADME, organism-based; conditions: in vivo; for bioavailability: Sprague-Dawley
Procedure, shortened: (§2)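 Cassette dosing, two compounds per cassette, in Sprague–Dawley rats of about 180 g, n = 2. iv doses 0.5 or 0.89 mg/kg; oral doses 1.89 or 2.0 mg/kg. Vehicle 0.1 M potassium phosphate pH 8.0, or PEG 300 based. Heart-puncture sampling, one rat per point. Plasma levels by LC/MS/MS; noncompartmental analysis.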

Beta-TC6 [6] = experiment: Percentage insulin release in vitro in beta-TC6 cells; format: functional; conditions: Mus musculus; procedure, shortened: as §1
Rattus norvegicus [7] = species on record: Rattus norvegicus; experiment: Maximum change in MAP in rat; format: functional
Procedure, shortened: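 Anaesthetized male Sprague–Dawley rats given 3 mg/kg iv bolus (0.3 mg/kg for one compound) in 0.15% NaOH/saline via jugular cannula. Maximal percent change in mean arterial pressure over 5 min after dosing; mean ± SEM, 2–4 animals.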

Rattus norvegicus [8] = species on record: Rattus norvegicus; experiment: Vasodilation effects on Wistar rat mesenteric arteries precontracted with phenylephrine; format: functional
Rattus norvegicus [9] = species on record: Rattus norvegicus; experiment: Inhibition of glucose-stimulated insulin release from Wistar rat islets; format: functional
Procedure, shortened: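 Isolated rat islets held overnight in RPMI, 10% FCS, 11 mM glucose, then 10 islets/well overnight in DMEM, 10% FCS, 3 mM glucose. Run like the βTC6 assay (60 min NN buffer preincubation, 3 h with 22 mM glucose and serial dilutions) without IBMX. Insulin by in-house ELISA.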

Rattus norvegicus [10] = species on record: Rattus norvegicus; experiment: Reduction in plasma insulin in 30 min post-injection in rat; format: functional; set-up: concentration or dose not given beside the values
Procedure, shortened: (§3)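 Postprandial male Sprague–Dawley rats, 280–320 g, under Hypnorm/Dormicum at 37 °C. 3 mg/kg iv bolus over 20 s via jugular cannula (0.3 mg/kg for one compound), dissolved in 0.15% NaOH and saline. Blood taken every 5–10 min from 15 min pre- to 30 min postinjection. Plasma insulin by ELISA, as % reduction from pre-dose level. 2–4 animals.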

Rattus norvegicus [11] = species on record: Rattus norvegicus; experiment: Maximum reduction in plasma insulin in rat; format: functional; procedure, shortened: as §3
Rattus norvegicus [12] = species on record: Rattus norvegicus; experiment: Effective concentration required for relaxation of rat aorta rings; format: functional
[13] = Acid dissociation constant was determined; format: ADME
Procedure, shortened: (§4)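 Potentiometric titration from pH 2 to 10.5 in 80% MeOH cosolvent. Three titrations on the same sample, with 0.15 M KCl added before the second. psKa values extrapolated to 0% cosolvent by Yasuda–Shedlovsky.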

[14] = Half life after oral administration to Sprague-Dawley rats; format: ADME, organism-based; conditions: rat, in vivo; procedure, shortened: as §2
[15] = target: T1, Sulfonylurea receptor 1, Kir6.2 (Homo sapiens, UniProt Q09428+Q14654); experiment: (§5) Inhibition of [3H]glibenclamide binding to HEK293 cells co-expressing human Sulfonylurea receptor SUR1 and Inward rectifier K+ channel Kir6.2 without ATP; format: cell-based
Procedure, shortened: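 Membranes from HEK293 cells stably expressing human SUR1/Kir6.2 (100 µg/mL protein) incubated 1 h at 37 °C with 1 nM [3H]glibenclamide in 30 mM HEPES pH 7.4, here without MgCl2 and ATP. Nonspecific binding with 10 µM glipizide. Rapid filtration, scintillation counting; IC50 by one- or two-site sigmoid nonlinear regression.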

[16] = target: T1, Sulfonylurea receptor 1, Kir6.2; experiment: Inhibition of [3H]glibenclamide binding to HEK293 cells co-expressing human Sulfonylurea receptor SUR1 and Inward rectifier K+ channel Kir6.2 at high affinity state with 2 mM MgATP; format: cell-based
[17] = target: T1, Sulfonylurea receptor 1, Kir6.2; experiment: Inhibition of [3H]glibenclamide binding to HEK293 cells co-expressing human Sulfonylurea receptor SUR1 and Inward rectifier K+ channel Kir6.2 at low affinity state with 2 mM MgATP; format: cell-based
[18] = target: T1, Sulfonylurea receptor 1, Kir6.2; experiment: as §5; format: cell-based; remark: listed apart in the source
Rattus norvegicus [19] = species on record: Rattus norvegicus; experiment: Effective concentration required for relaxation of the rat aorta rings; format: functional
[20] = (§6) LogD for water and octanol distribution coefficient at pH 7.4; format: physicochemical
Procedure, shortened: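 Octanol/water distribution measured by potentiometric titration, pH 10.5 to 2.0. Three titrations on one sample, with 1.00 mL then 10.00 mL octanol added before the second and third. Aqueous pKa used in refinement; combined multiset gives LogD at pH 7.4.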

[21] = Partition coefficient (logP); format: physicochemical; conditions: octanol/water
[22] = Compound was evaluated for physiochemical property pKa; format: physicochemical; procedure, shortened: as §4
[23] = as §6; format: physicochemical; remark: listed apart in the source
Procedure, shortened: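 Three titrations on one sample, with 1.00 mL then 10.00 mL octanol added before the second and third. Aqueous pKa used in refinement; combined multiset gives LogD at pH 7.4.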

T1 sequence (Q14654 whole entry): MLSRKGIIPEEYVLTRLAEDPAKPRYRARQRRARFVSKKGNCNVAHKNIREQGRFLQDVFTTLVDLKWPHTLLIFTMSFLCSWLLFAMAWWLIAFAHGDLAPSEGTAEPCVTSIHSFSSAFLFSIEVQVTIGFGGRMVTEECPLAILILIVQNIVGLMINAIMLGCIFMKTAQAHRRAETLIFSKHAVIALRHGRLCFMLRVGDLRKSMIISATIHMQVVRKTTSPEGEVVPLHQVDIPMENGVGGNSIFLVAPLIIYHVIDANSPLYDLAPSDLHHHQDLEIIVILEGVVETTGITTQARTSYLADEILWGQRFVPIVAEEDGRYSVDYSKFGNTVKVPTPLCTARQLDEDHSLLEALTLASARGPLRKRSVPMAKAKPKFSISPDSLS
T1 sequence (Q09428 whole entry): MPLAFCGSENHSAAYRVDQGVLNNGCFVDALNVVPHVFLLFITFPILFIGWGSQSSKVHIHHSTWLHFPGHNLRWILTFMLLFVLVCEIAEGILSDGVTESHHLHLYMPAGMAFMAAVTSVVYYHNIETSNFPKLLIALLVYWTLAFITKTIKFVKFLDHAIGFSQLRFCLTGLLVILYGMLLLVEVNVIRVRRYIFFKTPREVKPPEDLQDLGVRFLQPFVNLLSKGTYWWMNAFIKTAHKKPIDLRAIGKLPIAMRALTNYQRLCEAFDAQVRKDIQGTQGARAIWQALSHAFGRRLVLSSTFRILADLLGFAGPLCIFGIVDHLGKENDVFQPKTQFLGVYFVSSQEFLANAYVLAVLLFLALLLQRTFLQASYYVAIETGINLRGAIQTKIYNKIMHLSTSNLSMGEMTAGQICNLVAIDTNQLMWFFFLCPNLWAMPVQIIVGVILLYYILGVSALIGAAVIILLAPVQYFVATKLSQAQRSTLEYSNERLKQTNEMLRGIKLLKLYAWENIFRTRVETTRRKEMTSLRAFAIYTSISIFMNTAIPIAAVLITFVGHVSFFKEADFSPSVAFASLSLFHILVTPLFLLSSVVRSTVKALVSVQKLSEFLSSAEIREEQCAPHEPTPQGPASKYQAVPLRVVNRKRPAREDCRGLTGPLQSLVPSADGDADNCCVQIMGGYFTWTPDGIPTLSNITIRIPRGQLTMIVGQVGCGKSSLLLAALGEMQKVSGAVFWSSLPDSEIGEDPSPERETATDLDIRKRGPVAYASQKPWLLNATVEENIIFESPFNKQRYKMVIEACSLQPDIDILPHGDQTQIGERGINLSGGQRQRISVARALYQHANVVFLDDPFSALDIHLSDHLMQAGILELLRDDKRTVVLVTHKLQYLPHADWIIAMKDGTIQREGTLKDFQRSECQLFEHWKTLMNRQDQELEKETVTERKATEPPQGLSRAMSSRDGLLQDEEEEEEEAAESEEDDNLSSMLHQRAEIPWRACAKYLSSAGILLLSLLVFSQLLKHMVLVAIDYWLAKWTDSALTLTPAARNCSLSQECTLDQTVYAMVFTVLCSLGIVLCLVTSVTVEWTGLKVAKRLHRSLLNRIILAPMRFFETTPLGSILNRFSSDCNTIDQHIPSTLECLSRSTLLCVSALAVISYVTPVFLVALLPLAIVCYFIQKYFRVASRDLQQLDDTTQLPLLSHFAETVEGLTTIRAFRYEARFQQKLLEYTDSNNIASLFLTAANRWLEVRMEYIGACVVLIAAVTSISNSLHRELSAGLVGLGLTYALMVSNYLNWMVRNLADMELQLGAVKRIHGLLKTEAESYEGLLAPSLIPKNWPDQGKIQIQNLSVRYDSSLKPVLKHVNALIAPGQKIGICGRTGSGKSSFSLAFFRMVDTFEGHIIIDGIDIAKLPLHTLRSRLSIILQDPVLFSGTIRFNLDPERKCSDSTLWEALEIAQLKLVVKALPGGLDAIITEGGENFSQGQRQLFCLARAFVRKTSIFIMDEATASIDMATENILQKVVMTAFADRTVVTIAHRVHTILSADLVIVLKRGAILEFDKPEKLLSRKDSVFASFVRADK

SMILES	Emax at 10 µM (Beta-TC6 [1]) [%]	IC50 (Beta-TC6 [2]) [nM]	EC50 [3] [nM]	EC50 (Rattus norvegicus [4]) [µM]	Emax (Beta-TC6 [6]) [%]	Change (Rattus norvegicus [7]) [%]	EC50 (Rattus norvegicus [8]) [µM]	IC50 (Rattus norvegicus [9]) [nM]	Reduction (Rattus norvegicus [10]) [%]	Reduction (Rattus norvegicus [11]) [%]	other results
CC(C)[C@H](C)NC1=NS(=O)(=O)c2sc(Cl)cc2N1	80	560	14000	> 300							
CCCC(C)NC1=NS(=O)(=O)c2sc(Cl)cc2N1 (racemic)	56	220	41000	83							
O=S1(=O)NC(NC2CC2)=Nc2cc(Cl)sc21	37	7380	> 30000	28.2							
CC(C)CCCC(C)NC1=NS(=O)(=O)c2sc(Cl)cc2N1 (racemic)	72	4890	2000	25.2							
CC1=Nc2ccc(Cl)cc2S(=O)(=O)N1 [DIAZOXIDE]			77400		23	-26	20.8	20300	53	53	F [5]: 154%; EC50 (Rattus norvegicus [12]): 12.8 µM
CC1(NC2=NS(=O)(=O)c3sc(Cl)cc3N2)CCCC1	79	70	80	6.2							
CC1(NC2=NS(=O)(=O)c3sc(Cl)cc3N2)CCCCC1	62	5330	1000	1.4							
CC[C@H](C)NC1=NS(=O)(=O)c2sc(Cl)cc2N1		410	800	51	79	-7	19.2	70	94	96	bioavailability [5]: 49%; pKa [13]: 8.42; half-life [14]: 58 min; IC50 [15]: 420 µM; IC50 [16]: 460 nM; IC50 [17]: 309 µM
O=S1(=O)NC(NC2CCC2)=Nc2cc(Cl)sc21		490	1400	27	78	5	38.6	50	100	100	bioavailability [5]: 49%; half-life [14]: 113 min; IC50 [16]: 120 nM; IC50 [17]: 146 µM; IC50 [18]: 943 µM
CC(C)C(C)NC1=NS(=O)(=O)c2sc(Cl)cc2N1 (racemic)	79	170		34.8							
CCCCCCNC1=NS(=O)(=O)c2sc(Cl)cc2N1	67	7100	200	0.15							EC50 (Rattus norvegicus [12]): 0.15 µM
CC(C)(C)NC1=NS(=O)(=O)c2sc(Cl)cc2N1		170	400	169	77	-36	60.6	60	71	85	IC50 [16]: 230 nM; IC50 [17]: 393 µM; IC50 [18]: 1350 µM
CC1(NC2=NS(=O)(=O)c3sc(Cl)cc3N2)CCC1		20	14	6.5	91	-48	7.2	10	76	82	IC50 [16]: 3 nM; IC50 [17]: 10.8 µM; IC50 [18]: 859 µM
NC1=NS(=O)(=O)c2sc(Cl)cc2N1	27	21100		262							EC50 (Rattus norvegicus [12]): 262 µM
CC1(NC2=NS(=O)(=O)c3sc(Cl)cc3N2)CC1 [TIFENAZOXIDE]		150	600	119	69	-4	14.3		77	85	
CCCCCC(C)NC1=NS(=O)(=O)c2sc(Cl)cc2N1 (racemic)	36	25000	400	2							
CCC1(NC2=NS(=O)(=O)c3sc(Cl)cc3N2)CCC1	81	20	100	3.3							
CC(C)[C@@H](C)NC1=NS(=O)(=O)c2sc(Cl)cc2N1	62	1010	300	75.3							
CC(NC1=NS(=O)(=O)c2sc(Cl)cc2N1)C(C)(C)C (racemic)	56	750	17000	2							
CCCCNC1=NS(=O)(=O)c2sc(Cl)cc2N1	66	1390	600	13.4							EC50 (Rattus norvegicus [19]): 13.4 µM
CCC(C)(C)NC1=NS(=O)(=O)c2sc(Cl)cc2N1		30	200	11.8	82	-34	29.4	20	77	87	bioavailability [5]: 47%; half-life [14]: 99 min; IC50 [16]: 180 nM; IC50 [17]: 375 µM; IC50 [18]: 899 µM
CCC(C)CNC1=NS(=O)(=O)c2sc(Cl)cc2N1 (racemic)	48	150	20000	20.5							logD [20]: 3.14; logP [21]: 3.17; pKa [22]: 8.29
O=S1(=O)NC(NC2CCCC2)=Nc2cc(Cl)sc21		1150	400	> 300	67	29	10.8	440	22	99	
O=S1(=O)NC(NC2CCCCC2)=Nc2cc(Cl)sc21	40	25600	8000	6.8							
CCC(CC)CNC1=NS(=O)(=O)c2sc(Cl)cc2N1	38	240	> 100000	8							
CCC(C)NC1=NS(=O)(=O)c2sc(Cl)cc2N1 (stereo not drawn)	74	160	1300	65							
CCCCCCCCNC1=NS(=O)(=O)c2sc(Cl)cc2N1	76	1500	500	176							
CC(C)NC1=NS(=O)(=O)c2sc(Cl)cc2N1		230	600	266	85	-19	6.2	180	96	96	bioavailability [5]: 65%; pKa [13]: 8.35; half-life [14]: 164 min; logP [21]: 1.84; IC50 [16]: 340 nM; IC50 [17]: 187 µM; IC50 [18]: 554 µM; logD [23]: 1.63
CCNC1=NS(=O)(=O)c2sc(Cl)cc2N1	74	1900	9000	136							EC50 (Rattus norvegicus [19]): 136 µM
CCCNC1=NS(=O)(=O)c2sc(Cl)cc2N1	65	2400	2000	64.7	65	13	23.3	700	16	100	bioavailability [5]: 69%; pKa [13]: 8.23; half-life [14]: 72 min; logP [21]: 2.49; IC50 [16]: 2270 nM; IC50 [17]: 584 µM; IC50 [18]: 924 µM; logD [23]: 2.42
